# Hep lipid drop – hepatic lipid droplet formation modulation; AML12 mouse hepatocytes, oleate lipid droplets, BODIPY imaging; inhibition, % at 6.5 µM; 240,000 compounds, 0.4% hits; AID 1656;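 active = lipid droplet intensity inhibited by at least 50%, with more than 500 cells counted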
#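 Material – mouse AML12 hepatocyte cell line, fixed after treatment · Compound dosing – one dose, 6.5 µM compound · Times – compound with oleate, overnight · Measured by – Image-based BODIPY and DAPI two-channel analysis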
# TNF necrop inh – TNF-alpha cell death inhibition in Jurkat FADD-/- cells. 220,000 compounds, 0.068% hits. activation (protection from cell death), % at 10 µM. Jurkat FADD-/- TNF necroptosis rescue, ATP luminescence, 24 h; 0 = TNF only, 100 = no-TNF cells;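 active = activation, meaning protection from cell death, of at least 50% relative to plate controls; inactive = activation below 50%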;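 also: necroptosis triggered by 40 ng/mL TNF-alpha added together with compound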
# zVAD death inh – L929 zVAD cell death inhibition. L929 zVAD necroptosis rescue, ATP luminescence, 24 h; with zVAD 60 µM. viability rescue, % at 10 µM. 220,000 compounds, 0.38% hits;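 active = activation, scaled between plate controls, above about 75%, limit read from the data; inactive = activation under that limit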;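 also: 0% = zVAD with DMSO and 100% = DMSO alone without zVAD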
# Pf gamet viab – P. falciparum stage V gametocyte viability inhibition | inhibition, % at 10.9 µM | P. falciparum stage V gametocytes, ATP luminescence, 24 h | AID 743093 | 150,000 compounds, 0.065% hits;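 active = inhibition above the mean plus 3 SD of compounds within the control limits, set per campaign, cut at about 38% in these data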;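 also: 0% = DMSO wells and 100% = medium only without gametocytes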
# Arbovirus inh – antivirals against arbovirus infection. inhibition, % at 10 µM. arbovirus infection cell-based antiviral screen. AID 1251. 200,000 compounds, 0.37% hits; in the data active = inhibition above about 30%
# * = called active by the depositor; / = no result shown. This is a sample that favours compounds with a hit; in the whole collection about 0.91% have one here.
SMILES,Hep lipid drop,TNF necrop inh,zVAD death inh,Pf gamet viab,Arbovirus inh
CC(C)C(=O)n1nc(-c2cccnc2)nc1NCc1ccc(F)cc1,-2,3,30,5,-4
COCCn1c(=O)[nH]c(=O)c2c(C(F)(F)F)cc(-c3cccs3)nc21,10,-1,0,-9,-3
Oc1ccc(-c2n[nH]c(=S)n2-c2ccc3c(c2)OCCO3)c(O)c1,4,19,5,-1,33*
COc1ccc2c(c1)c(CC(=O)Nc1cc(C)ccc1C)c(C)n2C(=O)c1ccc(Cl)cc1,68*,2,/,/,-9
CC(C)c1cc(C(F)(F)F)n2nc(C(=O)Nc3ccc4c(c3)OCO4)cc2n1,/,-1,2,/,31*
CC(C)CC(=O)Nc1nnc(SCC(=O)Nc2ccc(F)cc2)s1,-23,1,2,2,18
CS(=O)(=O)N(CCc1ccccc1)CC(=O)Nc1ccc2c(c1)OCO2,-1,-1,1,-4,3
C[C@@H]1CCC(=O)N(C[C@@H](C)CSc2ccccc2)CC1,-6,/,/,-29,/
COc1ccc(F)cc1C(=O)C1CCCN(C(=O)CSc2ccccn2)C1 (configuration not stated),-22,1,0,/,35*
O=C(O)CSc1cc(C(=O)c2ccccc2O)cn2c(=O)c3c(-c4ccccc4)csc3nc12,1,-1,2,-2,70*
Cc1nnc(SCC(=O)N2CCc3ccccc32)s1,-3,2,1,/,39*
COc1ccc(-c2nc(NC(=O)c3n[nH]c(=O)c4ccccc34)sc2C)cc1,0,1,0,3,44*
O=C(Cn1cnc(Cl)c1Cl)c1ccc(F)cc1,-7,1,1,-22,1
CCOc1ccc(OCCN2C(=O)NC(Cc3c[nH]c4ccccc34)C2=O)cc1 (configuration not stated),-7,5,1,/,7
CCN(CC)C(=O)CSc1nc2cc3c(cc2c(=O)n1CCCC(=O)NCc1ccc(OC)cc1)OCO3,-47,1,0,15,2
COc1cc(OC)c(OC)cc1CNC(=O)c1cc(=O)[nH]c2ccccc12,2,/,/,/,/
CC1CC(C)(C)CC2(C1)NC(=O)N(CC(=O)NCCc1c[nH]c3ccccc13)C2=O (configuration not stated),-4,2,0,1,32*
COc1ccc(-n2cnc3cc(NS(=O)(=O)c4ccccc4)ccc32)cc1,0,53*,-1,1,-2
CC(=O)c1ccc(N2CCN(S(=O)(=O)c3cc4c(cc3C)NC(=O)CO4)CC2)cc1,-2,/,/,/,/
COC(=O)c1ccccc1N/C=C/C(=O)c1ccc(Br)cc1,-31,2,0,7,63*
Cc1c(C(=O)N/N=C/c2ccc(O)c(Br)c2)sc(N)c1C#N,-17,8,76*,-10,-14
CCN1C(=O)/C(=C2\SC(=S)N(CCCOC)C2=O)c2ccccc21,/,-4,0,3,1
CCN(CC)CC(=O)Nc1ccc2c(c1)Nc1ccccc1CC2,/,-2,84*,-7,-25
Cc1ccc(C)c(N2CCN(C(=O)Cc3ccc(-n4c(=O)[nH]c5ccsc5c4=O)cc3)CC2)c1,-9,1,1,39*,36*
C=CCOc1ccc(Br)cc1/C=C1/SC(=Nc2ccc(C(=O)O)cc2)NC1=O,27,1,30,-7,32*
SMILES,Hep lipid drop,TNF necrop inh,zVAD death inh,Pf gamet viab,Arbovirus inh
COc1ccc(C(=O)Nc2cc(Cl)ccc2C(=O)O)cc1,-7,0,2,11,47*
C/C=C(\C)CN1CCC(Oc2cccc(C(=O)NCc3ccccn3)c2)CC1,-2,/,/,/,/
Cc1oc(-c2ccccc2Cl)nc1CSCC(=O)N1CCCC1,0,-5,0,3,33*
CCCCn1c(=O)[nH]c(=O)c2c1nc(-c1ccc(C(F)(F)F)cc1)n2C,18,-3,2,13,-10
C/C(CC(=O)Nc1c(C)cc(C)cc1C)=N\NC(=O)Cc1ccccc1,1,/,/,/,/
Nc1nc(-c2ccccc2)c(N=Nc2ccc(Cl)cc2)s1,93*,1,1,5,11
S=c1nc(-c2csc3c2CCCC3)[nH][nH]1,-18,-2,0,-4,-3
Cc1ccc2nc(NC(=O)C3CCCN(S(=O)(=O)c4cnc[nH]4)C3)sc2c1 (configuration not stated),4,4,7,/,59*
O=C(COC(=O)c1ccc2[nH]c3c(c2c1)CCCC3)Nc1ccccc1Cl,-4,0,0,23,1
Cn1c(N)c(C(=O)CSc2ccc3c(c2)OCCO3)c(=O)n(C)c1=O,/,-5,0,1,17
COc1ccc(-c2nc(C3CCCCC3)no2)cc1OC,/,0,0,/,35*
CCOC(=O)c1sc(NC(=S)NC(=O)c2cccc(Cl)c2)c(C(=O)OCC)c1C,-2,-2,0,/,37*
Brc1ccccc1-c1nnc(SCc2nc3ccccc3s2)o1,4,2,0,3,34*
CN=C(Cc1ccccc1)C1=C(O)CC(C)(C)CC1=O,-8,87*,53,-5,-2
Cc1cc(C(=O)N2CCCC(CO)(Cc3ccc(F)cc3)C2)c(C)o1 (configuration not stated),-5,/,/,/,/
O=C(NCCN1C(=O)S/C(=C\c2cccnc2)C1=O)C1=NN(c2ccccc2)C(=O)CC1,3,0,2,-41,-5
O=C(Nc1ncc(Cc2ccccc2)s1)C1=NCCN1,12,-1,-1,38*,-4
COc1ccc(NC(=O)N2CCC(C(=O)c3ccc(F)cc3)CC2)cc1,/,0,0,/,4
Cc1ccc(Cc2cnc(NC(=O)C3=NCCN3)s2)cc1,-5,-1,8,4,8
COc1ccccc1CNC(=O)Cn1nnc(-c2ccncc2)n1,/,1,86*,-35,3
COCCN(C(=O)Cn1c(C(F)(F)F)nc2ccccc21)c1c(N)n(Cc2ccccc2)c(=O)[nH]c1=O,5,/,/,/,/
O=C(O)CC/C(=C\c1ccc(N2CCCC2)c([N+](=O)[O-])c1)c1nc2ccccc2s1,-11,0,4,-6,54*
O=C(COC(=O)c1ccc(NS(=O)(=O)c2cccs2)cc1)Nc1nc2c(F)c(F)c(F)cc2s1,14,0,1,/,34*
Cc1ccc(CCN2CCN=C2Nc2ccccc2)cc1,/,/,/,4,/
COc1ccc(CCNC(=O)COC(=O)c2ccco2)cc1OC,/,1,1,/,3
SMILES,Hep lipid drop,TNF necrop inh,zVAD death inh,Pf gamet viab,Arbovirus inh
CCOC(=O)c1cc2c(N)c(C(=O)c3ccc(Br)cc3)sc2[nH]c1=O,-23,1,1,19,32*
Cc1ccc2[nH]c3c(c2c1)CCC3=O,/,-3,0,/,0
CCSC1=N/C(=C\c2ccc(OC)cc2)C(=O)N1,-58,2,3,-12,-21
COc1ccc(CN2CCCC(C(=O)c3ccc4c(c3)OCO4)C2)c(F)c1 (configuration not stated),-15,/,/,/,/
Cc1cc(N)n(Cc2cccs2)n1,-6,9,9,/,-6
COc1ccc(CCN(C)CCCN2CC(c3ccccc3)CC2=O)cc1OC (configuration not stated),6,2,-1,42*,2
CCOC(=O)c1c(-c2ccccc2)csc1N1C(=O)Nc2ccccc2N1O,12,0,2,-3,21
Cc1ccc(S(=O)(=O)N2CCCC(C(=O)NCCc3ccc(S(N)(=O)=O)cc3)C2)cc1 (configuration not stated),-1,/,/,/,/
Cc1ccc(-n2cccc2/C=C2\C(=N)N3N=C(C(C)C)SC3=NC2=O)cc1,0,0,6,-20,32*

# Compound activity: PubChem BioAssay, several laboratories
